The source made the active and inactive calls. The rule behind the calls is not given here.
What was measured:
[1] = Binding affinity to beta-tubulin 219-243 amino acid sequence by mass spectroscopy
Outline: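 Polymerized native microtubules (20 µM tubulin, 25 µM ligand, 30 min, 37 °C in GAB with 1 mM GTP) pelleted and washed, then digested with trypsin (2 h, 37 °C) or chymotrypsin (1 h, 25 °C). Peptides analysed by nano-HPLC triple-quadrupole MS with precursor ion scanning for the m/z 249.0 cyclostreptin fragment. Adduct stoichiometry taken from the 219–243 peptide signal.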

[2] = Induction of mitotic cell cycle arrest in potoroo PtK2 cells assessed as accumulation at S phase at 5 uM treated for 7 hrs, washed followed by 16 hrs incubation by flow cytometry (Rvb= 16%); format: functional, Potorous tridactylus
[3] = system: A2780; experiment: Induction of mitotic cell cycle arrest in human A2780 cells assessed as accumulation of cells at G1/G0 phase at 100 nM after 24 hrs by flow cytometry (Rvb= 60%); format: functional
[4] = Induction of mitotic cell cycle arrest in potoroo PtK2 cells assessed as accumulation of cells at G1/G0 phase at 5 uM treated for 7 hrs, washed followed by 48 hrs incubation by flow cytometry (Rvb= 65.8%); format: functional, Potorous tridactylus
[5] = Cytotoxicity against human 1A9PTX22 cells; format: functional, cell-based; details: 1A9/ptx-22
[6] = Induction of mitotic cell cycle arrest in potoroo PtK2 cells assessed as accumulation of cells at G1/G0 phase at 2 uM after 7 hrs by flow cytometry (Rvb= 60%); format: functional, Potorous tridactylus
[7] = Induction of mitotic cell cycle arrest in potoroo PtK2 cells assessed as accumulation of cells at G1/G0 phase at 5 uM treated for 7 hrs, washed followed by 16 hrs incubation by flow cytometry (Rvb= 59%); format: functional, Potorous tridactylus
[8] = Induction of mitotic cell cycle arrest in potoroo PtK2 cells assessed as accumulation of cells at SubG1 phase at 5 uM after 7 hrs by flow cytometry (Rvb= 2.4%); format: functional, Potorous tridactylus
[9] = Induction of mitotic cell cycle arrest in potoroo PtK2 cells assessed as accumulation of cells at G2+M phase at 2 uM after 7 hrs by flow cytometry (Rvb= 22.1%); format: functional, Potorous tridactylus
[10] = Displacement of [3H]discodermolide from microtubule assessed as bound radioligand level at 20 uM treated before radioligand addition by competitive binding assay
[11] = system: PtK2; experiment: Displacement of Flutax-2 from microtubule in potoroo PtK2 cells at 100 uM; details: Potorous tridactylus
[12] = system: PtK2; experiment: Induction of micronucleation in potoroo PtK2 cells at 2 uM treated for 7 hrs followed by compound washout measured after 48 hrs by flow cytometry; format: functional, cell-based; details: Potorous tridactylus
[13] = system: A549; experiment: Induction of mitotic cell cycle arrest in human A549 cells assessed as accumulation of cells at G2+M phase at 100 nM after 24 hrs by flow cytometry (Rvb= 19.6%); format: functional
[14] = biological target: Tubulin (Homo sapiens) (UniProt P68371+Q9H4B7+P0DPH7+P68366+Q13509+Q71U36+P04350+Q3ZCM7+P07437+P68363+Q9BQE3+Q6PEY2+Q13885+Q9BVA1+Q9BUF5); experiment: Binding affinity to tubulin in human A549 cells
[15] = Induction of mitotic cell cycle arrest in potoroo PtK2 cells assessed as accumulation of cells at SubG1 phase at 2 uM treated for 7 hrs, washed followed by 48 hrs incubation by flow cytometry (Rvb= 1.1%); format: functional, Potorous tridactylus
[16] = system: A549; experiment: Binding affinity to beta-tubulin in human A549 cells at 1 uM after 24 hrs by HPLC analysis; format: cell-based
Outline: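 A549 monolayers exposed 24 h to 1 µM ligand or 0.1% DMSO. Tubulin purified from homogenate supernatant by one-step DEAE ion exchange (0.4 M KCl load, 0.8 M KCl elution) to 90% purity. Tryptic or chymotryptic digests analysed by HPLC-MRM with Q3 at m/z 249.0. Adduct fraction estimated from the areas of modified and unmodified peptide peaks.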

[17] = Displacement of [3H]paclitaxel from microtubule assessed as bound radioligand level at 20 uM treated before radioligand addition by competitive binding assay
[18] = Induction of mitotic cell cycle arrest in potoroo PtK2 cells assessed as accumulation of cells at SubG1 phase at 2 uM treated for 7 hrs, washed followed by 16 hrs incubation by flow cytometry (Rvb= 2%); format: functional, Potorous tridactylus
[19] = system: PtK2; experiment: Induction of microtubule bundle formation in potoroo PtK2 cells at 5 uM after 7 hrs by flow cytometry; format: cell-based; details: Potorous tridactylus
[20] = system: PtK2; experiment: Induction of microtubule bundle formation in potoroo PtK2 cells at 2 uM after 7 hrs by flow cytometry; format: cell-based; details: Potorous tridactylus
[21] = system: PtK2; experiment: Induction of micronucleation in potoroo PtK2 cells at 5 uM treated for 7 hrs followed by compound washout measured after 48 hrs by flow cytometry; format: functional, cell-based; details: Potorous tridactylus
[22] = Induction of micronucleation in potoroo PtK2 cells at 5 uM after 7 hrs by flow cytometry; format: functional, Potorous tridactylus
[23] = system: PtK2; experiment: Induction of micronucleation in potoroo PtK2 cells at 5 uM treated for 7 hrs followed by compound washout measured after 16 hrs by flow cytometry; details: Potorous tridactylus
[24] = Induction of mitotic cell cycle arrest in human A2780AD cells assessed as accumulation of cells at S phase at 100 nM after 24 hrs by flow cytometry (Rvb= 16.2%); format: functional, A2780 ADR
[25] = Induction of mitotic cell cycle arrest in potoroo PtK2 cells assessed as accumulation of cells at G2+M phase at 2 uM treated for 7 hrs, washed followed by 48 hrs incubation by flow cytometry (Rvb= 22.3%); format: functional, Potorous tridactylus
[26] = Induction of mitotic cell cycle arrest in potoroo PtK2 cells assessed as accumulation of cells at G1/G0 phase at 2 uM treated for 7 hrs, washed followed by 16 hrs incubation by flow cytometry (Rvb= 59%); format: functional, Potorous tridactylus
[27] = system: A549; experiment: Induction of mitotic cell cycle arrest in human A549 cells assessed as accumulation of cells at SubG1 phase at 100 nM after 24 hrs by flow cytometry (Rvb= 25%); format: functional
[28] = Displacement of [3H]epothilone B from microtubule assessed as bound radioligand level at 20 uM treated before radioligand addition by competitive binding assay
[29] = system: PtK2; experiment: Induction of micronucleation in potoroo PtK2 cells at 2 uM treated for 7 hrs followed by compound washout measured after 16 hrs by flow cytometry; details: Potorous tridactylus
[30] = Induction of micronucleation in potoroo PtK2 cells at 10 uM after 7 hrs by flow cytometry; format: functional, Potorous tridactylus
[31] = Induction of mitotic cell cycle arrest in human A2780AD cells assessed as accumulation of cells at G2+M phase at 100 nM after 24 hrs by flow cytometry (Rvb= 20.5%); format: functional, A2780 ADR
[32] = Induction of micronucleation in potoroo PtK2 cells at 2 uM after 7 hrs by flow cytometry; format: functional, Potorous tridactylus
[33] = Induction of mitotic cell cycle arrest in potoroo PtK2 cells assessed as accumulation at S phase at 2 uM treated for 7 hrs, washed followed by 48 hrs incubation by flow cytometry (Rvb= 10.7%); format: functional, Potorous tridactylus
[34] = Induction of mitotic cell cycle arrest in potoroo PtK2 cells assessed as accumulation at 100 nM after 24 hrs by flow cytometry (Rvb= 26.3%)

With CC1=C[C@H]2[C@@H](O)[C@H](C)[C@@H](O)[C@@H]2[C@H]2[C@@H]3C4=C5O[C@](C)(CC[C@@H](OC4=O)[C@H]5C)[C@@H]3C[C@@H]12 [CYCLOSTREPTIN] the Activity [1] was “Active”, the Activity [2] was 12.6% and the Activity [3] was 12.1%. The Activity [4] was 9.4%, the IC50 [5] was 58 nM and the Activity [6] was 48%. For the same compound, the Activity [7] was 18.5%, the Activity [8] was 2.3% and the Activity [9] was 32%. For the same compound, the Activity [10] was 19%, the Activity [11] was “Active” and the Activity [12] was “Active”. For the same compound, the Activity [13] was 72%, the Activity [14] was “Active” and the Activity [15] was 7.1%. The Activity [16] was “Active”, the Activity [17] was 25% and the Activity [18] was 3.5%. The Activity [19] was 4%, the Activity [20] was 4% and the Activity [21] was “Active”. For the same compound, the Activity [22] was 4%, the Activity [23] was 70% and the Activity [24] was 6%. For the same compound, the Activity [25] was 75%, the Activity [26] was 20.5% and the Activity [27] was 15%. For the same compound, the Activity [28] was 12%, the Activity [29] was 70% and the Activity [30] was 4%. The Activity [31] was 71%, the Activity [32] was 4% and the Activity [33] was 10%. The Activity [34] was 65%.
